Screening results: PubChem, several laboratories
GRIN3A LBD mod: binders of NR3A ligand-binding domain, primary screen, biophysical, differential scanning fluorimetry, uHTS. Tm shift relative to glycine control, % at 25 µM. 340,000 compounds, 2.5% hits. NR3A LBD differential scanning fluorimetry, Tm shift; 0% = protein alone, 100% = glycine-bound protein. AID 1259313, 2017. Glutamate receptor ionotropic, NMDA 3A (GRIN3A) ligand-binding domain;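 active means melting temperature shift of at least 10% of the positive control shift, at one fixed dose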
UPR CHOP act: activators of apoptotic CHOP UPR arm, primary screen, cell-based, CHO-CHOP luciferase reporter, luminescence, uHTS. UPR activation; percent of tunicamycin response over DMSO baseline. activation, % at 10 µM. 330,000 compounds, 0.34% hits. AID 449763, 2010;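 active means at 10 µM dose, activation of 40% or more, normalized to positive control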;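 further: 100% = tunicamycin at 10 µg/mL and 0% = DMSO alone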
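System: CHO CHOP reporter cells. Amount: 500 cells per well. Buffer or medium: F12 medium, 10% FBS. Compound dosing: one dose, 10 µM in 0.5% DMSO. Incubation: 6 h compound exposure at 37 °C after overnight seeding. Technique: Steady-Glo luciferase luminescence. Benchmarks: tunicamycin and DMSO controls.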
aDG glyco up: activators of alpha-DG glycosylation, primary screen, uHTS, Pro5-aDG cells, AlphaScreen; alpha-DG glycosylation AlphaScreen (IIH6); 0% Pro5, 100% B10-LARGE cell signal; activation, % at 10 µM; 360,000 compounds, 0.22% hits; AID 624168, 2012;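 active means activation of at least 8% versus controls, or a plate z-score of at least 8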;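 further: Pro5 are CHO cells carrying HIG-tagged alpha-DG that lacks glycosylation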
XBP1 UPR activ: activators of adaptive XBP1 UPR arm, primary screen, cell-based, CHO-XBP1 luciferase reporter, luminescence, uHTS; 330,000 compounds, 0.33% hits; IRE1-XBP1 UPR activation; percent of tunicamycin response, DMSO as zero; activation, % at 20 µM;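 active means versus positive control, 20 µM dose yields 30% or more activation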;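 further: 100% = tunicamycin at 10 µg/mL and 0% = DMSO only wells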
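Material: CHO-XBP1 cells stably carrying IRE1-XBP1-driven luciferase reporter | Medium: F12 with 10% serum | Compound dosing: 20 µM single concentration, DMSO 1% | Incubation: Overnight seeding at 37 °C, 6 h compound treatment at 37 °C | Detection: Steady-Glo luminescence read | Read-out basis: % activation of reporter signal versus tunicamycin and DMSO controls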
CHOP inh: inhibitors of CHOP promoter induction, primary screen, cell-based, unfolded protein response, luciferase reporter; CHO-K1 CHOP-promoter luciferase, tunicamycin-induced, 15-18 h; inhibition, % at 10 µM; 220,000 compounds, 3.8% hits;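 active means compounds that reduced the stress-induced luciferase reporter signal by more than about 70% of percent inhibition, limit read from the data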;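 further: 0% = tunicamycin plus vehicle and 100% = wells without tunicamycin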
MPTP inh: mitochondrial permeability transition pore inhibitors, primary screen, biochemical, isolated mouse mitochondria, absorbance | AID 602449, 2012 | inhibition, % at 10 µM | 360,000 compounds, 1.4% hits | Ca2+ swelling absorbance, 30 min;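 active means inhibition of 50% or more, scaled per plate between neutral and stimulator controls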;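 further: 0% = DMSO wells given calcium and 100% = 1 mM EGTA wells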
* = called active by the depositor; . = no result given. Sampled rows, rich in hits. Any-hit rate of the full collection: about 5.6%.

SMILES	GRIN3A LBD mod	UPR CHOP act	aDG glyco up	XBP1 UPR activ	CHOP inh	MPTP inh
O=C(O)[C@@H]1CCN1	.	.	.	.	6	.
COc1ccn(C)c(=O)c1C#N	-5	3	0	-1	5	-4
OC[C@@H](O)CCl	.	1	.	-8	.	.
COc1ccc(-n2c(CN3CCOCC3)nc3ccccc3c2=O)c(OC)c1	-1	-2	1	-3	.	0
C/C(=N\NC(=O)c1ccccc1Cl)c1c(O)n(C2CCCCC2)c(=O)[nH]c1=O	-1	0	0	-2	.	0
CCCN(CCC)[C@H]1CCc2c(F)ccc(O)c2C1	.	.	.	.	-4	.
Cc1ccc(C2=NC(C)(C)N3C2C3c2ccc([N+](=O)[O-])cc2)cc1 (stereo not drawn)	0	0	0	-1	70*	2
CN1CCN(c2nc(N)c(Br)c(Cl)n2)CC1	14*	2	0	-4	15	-1
CNC(=O)Oc1ccc(-c2cn3cc(C)ccc3n2)cc1	24*	-7	0	-8	50	-2
C=C(C=O)CC1CC(O)[C@]2(C)OC3C[C@@H]4OC5C[C@]6(C)O[C@]7(C)CCC8OC9C[C@]%10(C)OC(/C(C)=C\CO)C(O)CC%10OC9CC(C)C8OC7CC6O[C@]5(C)C/C=C\C4OC3CC2O1 (stereo partly drawn)	2	1	0	-2	.	-1
CCOC(=O)C(=CNc1ccc(C(O)(C(=O)OCC)C(F)(F)F)cc1C)C(=O)OCC (stereo not drawn)	-3	1	0	1	90*	4
CC(C)[C@]12O[C@H]1[C@@H]1O[C@]13[C@]1(O[C@H]1C[C@H]1C4=C(CC[C@@]13C)C(=O)OC4)[C@@H]2O	.	.	.	.	103*	.
CCCCn1c(=O)c(C(=O)Nc2ccccc2S(N)(=O)=O)c(O)c2ccccc21	0	1	0	4	77*	-2
CC1CCN(CCc2nc3ccccc3[nH]2)CC1	-3	0	0	3	.	-1
O=C(NCCO)c1nsnc1NCCCl	-1	0	0	-3	3	-2
C1=C(CCNCc2ccccc2)CCCC1	11*	-1	0	2	52	-1
O=C(/C=C/c1ccc2c(c1)OCO2)c1c(O)n(CCC2=CCCCC2)c(=O)[nH]c1=O	-2	.	0	.	90*	-3
CCCn1c(=O)c2[nH]c(C3CCCC3)nc2n(CCCOC(=O)c2ccc(S(=O)(=O)F)cc2)c1=O	.	.	.	.	0	.
Cc1cc([N+](=O)[O-])c2ccccc2[n+]1[O-]	0	-4	0	-6	104*	1
CCN1C[C@]2(COC(=O)c3ccccc3N)CC[C@H](OC)C34[C@@H]5C[C@H]6[C@H](OC)[C@@H]5[C@](O)(C[C@@H]6OC)[C@@](O)([C@H]13)[C@@H](OC)[C@@H]42	10*	0	0	-6	.	0
CC1Oc2cc3c(-c4c(O)cc(O)c5c(O)c6c(cc45)OC(C)C(C)C6=O)c(O)cc(O)c3c(O)c2C(=O)C1C (stereo not drawn)	18*	7	0	18	102*	18
COC(=O)C1=C(c2ccc(Cl)c(C(F)(F)F)c2)C[C@@H]2CC[C@H]1N2C(=O)NCCOc1ccccc1	-17	1	1	-1	.	-3
O=[N+]([O-])c1ccc(O)c([N+](=O)[O-])c1	18*	0	0	-5	.	0
C[C@]12CC[C@@H](O)CC1CC[C@@H]1[C@@H]2CC[C@]2(C)C(=O)CC[C@@H]12 (stereo partly drawn)	.	.	.	.	-2	.
CNc1ccc2nc3ccccc3[n+](C)c2c1	12*	2	2.7*	-6	.	17
